Our source for the Activity and EC50 values is ChEMBL document CHEMBL5346886 (Eur J Med Chem, 2023).

Type in all cases: functional, organism-based
Assay [1] deals with Murine hepatitis virus. Description: Antiviral activity against murine hepatitis virus-A59 infected in BALB/c mouse model of acute liver injury assessed as reduction in plasma AST level at 10 to 200 mg/kg, po administered once daily one hour post infection and measured after 3 days. Particulars: dose 10-200 mg/kg, time 3.0 day. An outline of the steps: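 Male BALB/c mice were infected intranasally with MHV-A59 (30 μL, TCID50 = 10−7.125/100 μL) and dosed orally once daily from 1 hpi for four days in 15% Cremophor EL/82.5% PBS/2.5% DMSO. At 3 dpi, blood from 4 euthanized mice per group was left to clot at room temperature and centrifuged. Serum ALT and AST were measured on a clinical chemistry analyzer.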

For assay [2], the system named is Murine hepatitis virus. Description: Antiviral activity against murine hepatitis virus-A59 infected in BALB/c mouse assessed as reduction in IFN-beta production in lungs at 200 mg/kg, po administered once daily one hour post infection and measured after 3 days by ELISA analysis. As to conditions: time 3.0 day. An outline of the steps: (§1)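 MHV-A59 was inoculated intranasally into male BALB/c mice (30 μL, TCID50 = 10−7.125/100 μL), with oral dosing once daily from 1 hpi for four days. At 3 dpi, 0.1 g lung or liver from 4 mice per group was homogenized in 0.9 mL water at 4 °C and centrifuged. Supernatant IFN-β was read by ELISA; TNF-α, IFN-γ, IL-1β, IL-6 and CXCL10 by multi-analyte kit, with OD 450 nm against standards.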
(In an ELISA, binding on a coated surface is turned into a signal by an enzyme label.)

In assay [3] the test system is Murine hepatitis virus. Description: Antiviral activity against murine hepatitis virus-A59 infected in BALB/c mouse assessed as reduction in TNF-alpha production in liver at 10 to 100 mg/kg, po administered once daily one hour post infection and measured after 3 days by ELISA analysis. Particulars: dose 10-100 mg/kg, time 3.0 day. An outline of the steps: as §1
Assay [4] concerns Murine hepatitis virus. Description: Antiviral activity against murine hepatitis virus-A59 infected in BALB/c mouse assessed as reduction in TNF-alpha production in lungs at 200 mg/kg, po administered once daily one hour post infection and measured after 3 days by ELISA analysis. Particulars: time 3.0 day. An outline of the steps: as §1
Assay [5] relates to Feline infectious peritonitis virus. Description: Antiviral activity against Feline infectious peritonitis virus infected in CRFK cells assessed as reduction in viral copy pre-infected with cells for 1 hrs followed by compound addition and measured after 48 hrs by RT-qPCR analysis. As to conditions: Alphacoronavirus 1, CRFK. An outline of the steps:
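CRFK cells (CCoV, FIPV) or ST cells (TGEV) were grown in DMEM with 10% FBS at 37 °C, 5% CO2. At 80% confluence they were washed in serum-free medium and infected at MOI 0.01 for 1 h at 37 °C. Compounds were then added at 0.1–100 μmol/L, with DMSO as blank. After 48 h, cells and supernatants were analysed by qRT-PCR. Inhibition came from viral copy number, and EC50 from curve fitting.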

Active and inactive are the calls of the source. The rule behind the calls is not given here.

For `CC(C)Cc1ccc(C(C)C(=O)OC[C@H]2O[C@@](C#N)(c3ccc4c(N)ncnn34)[C@H](O)[C@@H]2O)cc1` (stereo not given in full), the result with Murine hepatitis virus [1], in the assay on Murine hepatitis virus [2], with Murine hepatitis virus [3] and in the assay on Murine hepatitis virus [4] was Active. In addition, the EC50 in assay [5] was found to be 7.34 µM.

Broadly, the EC50 is the concentration needed to bring the measured effect to its halfway point.
